Experimental data from ChEMBL document CHEMBL4145456, “Synthesis and biological evaluation of novel 2-arylvinyl-substituted naphtho[2,3-d]imidazolium halide derivatives as potent antitumor agents” (Eur J Med Chem, 2018).
Activity calls are given as the source filed them. No cut-off for these calls is given here.

Key:
PC-3 [1] = experiment: Antiproliferative activity against human PC3 cells after 48 hrs by CellTiter 96 aqueous one solution assay; type: functional, cell-based; conditions: PC-3, 48 h
Procedure, shortened: (§1)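 Cells in 10% FBS medium with penicillin/streptomycin at 37°C, 5% CO2, seeded at 3000-10000 per well and precultured 1 day. DMSO stocks (10 mM) were diluted to a 10 µM top working solution, then serially diluted 3-fold in medium. Exposure was 48 h. Read-out was MTS tetrazolium-to-formazan absorbance at 492 nm. IC50 came from a three-parameter logistic fit, mean of three independent experiments.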

A-375 [2] = experiment: Antiproliferative activity against human A375 cells after 48 hrs by CellTiter 96 aqueous one solution assay; type: functional, cell-based; conditions: A-375, 48 h; procedure, shortened: as §1
HeLa = experiment: Antiproliferative activity against human HeLa cells after 48 hrs by CellTiter 96 aqueous one solution assay; type: functional, cell-based; procedure, shortened: as §1
Ehrlich = experiment: Antitumor activity against mouse EAC cells implanted in ICR mouse assessed as tumor growth inhibition at 30 mg/kg, ip qd dosed for 10 consecutive days relative to control; conditions: read-out: TGI
Mus musculus [3] = experiment: Toxicity in ICR mouse implanted with EAC cells assessed as decrease in spleen index at 0.06 to 0.6 mg/kg, ip qd dosed for 10 consecutive days; type: organism-based; conditions: in vivo
Procedure, shortened: (§2)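 Adult male ICR mice, 6 weeks, 20-25 g, n=7 per group. Given 5×10^6 EAC cells s.c. in the right thigh; cells came from intraperitoneal passage in donor mice. From day 1, dosed i.p. daily for 10 d (0.1 mL/10 g) in saline with 4% DMA and 2% Solutol HS15; vehicle controls included. Spleen and thymus weighed at sacrifice; organ index is organ weight/body weight.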

Mus musculus [4] = experiment: Toxicity in ICR mouse implanted with EAC cells assessed as decrease in thymus index at 0.06 to 0.6 mg/kg, ip qd dosed for 10 consecutive days; type: organism-based; conditions: in vivo; procedure, shortened: as §2
Homo sapiens [5] = organism: Homo sapiens; experiment: Induction of microtubule disruption in human A375 cells assessed as appearance of rounded cell at 70 nM after 24 hrs by FITC/DAPI staining-based fluorescence assay
Procedure, shortened: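 A375 cells at 8×10^3 per well were treated for 24 h at 37°C, then washed, fixed, blocked and permeabilized. They were stained with anti-α-tubulin overnight and a FITC secondary for 3 h, and nuclei were counterstained with DAPI. Automated imaging was at 200×, and rounded cells were scored from morphology.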

Homo sapiens [6] = organism: Homo sapiens; experiment: Induction of microtubule disruption in human A375 cells assessed as cell detachment at 70 nM after 24 hrs by FITC/DAPI staining-based fluorescence assay
Procedure, shortened: (§3)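 A375 cells grown in 96-well plates, 8×10^3 cells/well, exposed to DMSO vehicle or compound for 24 h at 37°C. Cells were washed, then fixed, blocked and permeabilized. They were stained overnight with monoclonal α-tubulin primary antibody, then 3 h with FITC-labelled secondary; nuclei counterstained with DAPI. Imaged on an automated imaging system at 200×. Paclitaxel served as positive control.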

Homo sapiens [7] = organism: Homo sapiens; experiment: Induction of microtubule disruption in human A375 cells assessed as cell shrunk with improper microtubule bundling at 70 nM after 24 hrs by FITC/DAPI staining-based fluorescence assay; procedure, shortened: as §3
A-375 [8] = experiment: Induction of apoptosis in human A375 cells assessed as decrease in survivin expression at 10 to 1000 nM after 48 hrs by Western blot analysis; type: functional, cell-based
Procedure, shortened: (§4)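 A375 cells at 1×10^5 per well were treated for 48 h and lysed in RIPA buffer. Equal protein was run on 12% SDS-PAGE and transferred to PVDF, which was blocked in 5% milk/PBS for 1 h at room temperature. Primary antibodies (survivin, caspase-3, Bcl-2, PARP, p-ERK, total ERK, GAPDH) were used at 1:1000. GAPDH served as loading control.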

A-375 [9] = experiment: Induction of apoptosis in human A375 cells assessed as increase in procaspase-3 cleavage at 10 to 1000 nM after 48 hrs by Western blot analysis; type: functional, cell-based; procedure, shortened: as §4
A-375 [10] = experiment: Induction of apoptosis in human A375 cells assessed as decrease in Bcl-2 expression at 10 to 1000 nM after 48 hrs by Western blot analysis; type: functional, cell-based; procedure, shortened: as §4
A-375 [11] = experiment: Induction of apoptosis in human A375 cells assessed as viable cells at 10 nM after 24 hrs by Annexin V/propidium iodide staining-based FACS analysis (reference value: 92.2%); type: functional; conditions: A-375, 24 h, read-out: Activity
A-375 [12] = experiment: Induction of apoptosis in human A375 cells assessed as viable cells at 100 nM after 24 hrs by Annexin V/propidium iodide staining-based FACS analysis (reference value: 92.2%); type: functional; conditions: A-375, 24 h, read-out: Activity
A-375 [13] = experiment: Induction of apoptosis in human A375 cells assessed as viable cells at 1000 nM after 24 hrs by Annexin V/propidium iodide staining-based FACS analysis (reference value: 92.2%); type: functional; conditions: A-375, 24 h, read-out: Activity
PC-3 [14] = experiment: Induction of apoptosis in human PC3 cells assessed as viable cells at 1 nM after 24 hrs by Annexin V/propidium iodide staining-based FACS analysis (reference value: 97.0%); type: functional; conditions: PC-3, 24 h, read-out: Activity
PC-3 [15] = experiment: Induction of apoptosis in human PC3 cells assessed as viable cells at 10 nM after 24 hrs by Annexin V/propidium iodide staining-based FACS analysis (reference value: 97.0%); type: functional; conditions: PC-3, 24 h, read-out: Activity
PC-3 [16] = experiment: Induction of apoptosis in human PC3 cells assessed as viable cells at 100 nM after 24 hrs by Annexin V/propidium iodide staining-based FACS analysis (reference value: 97.0%); type: functional; conditions: PC-3, 24 h, read-out: Activity
A-375 [17] = experiment: Induction of apoptosis in human A375 cells after 24 hrs by Annexin V/propidium iodide staining-based FACS analysis; type: functional, cell-based

SMILES | IC50 (PC-3 [1]) [nM] | IC50 (A-375 [2]) [nM] | IC50 (HeLa) [µM] | also measured
COCC[n+]1c2c(n(Cc3ccccc3)c1C)C(=O)c1ccccc1C2=O | 73 | 1140 | 10 | 
O=P1(N(CCCl)CCCl)NCCCO1 (stereo not drawn) [CYCLOPHOSPHAMIDE ANHYDROUS] |  |  |  | inhibition in vivo at 30 mg/kg (Ehrlich): 48.9%
CC[n+]1c2c(n(C(C)C)c1/C=C/c1ccc(O)cc1)C(=O)c1ccccc1C2=O | 72 | 5580 | > 30 | 
COCC[n+]1c2c(n(Cc3cccc(OC)c3)c1/C=C/c1cc(OC)c(OC)c(OC)c1)C(=O)c1ccccc1C2=O | 291 | 1000 | 7.5 | 
CC[n+]1c2c(n(C(C)C)c1/C=C/c1cccc(O)c1)C(=O)c1ccccc1C2=O | 140 | 2940 | 13 | 
CC[n+]1c2c(n(C(C)C)c1/C=C/c1c[nH]c3ccccc13)C(=O)c1ccccc1C2=O | 71 | 553 | 6.12 | 
COCC[n+]1c2c(n(Cc3cccc(OC)c3)c1/C=C/c1c[nH]c3ccccc13)C(=O)c1ccccc1C2=O | 215 | 353 | 1.37 | 
CC[n+]1c2c(n(C(C)C)c1/C=C/c1ccc(O)c(OC)c1)C(=O)c1ccccc1C2=O | 90 | 6580 | > 30 | 
COCC[n+]1c2c(n(Cc3ccccc3)c1/C=C/c1c[nH]c3ccccc13)C(=O)c1ccccc1C2=O.[Br-] |  |  |  | Activity (Mus musculus [3]): Non-Toxic; Activity (Mus musculus [4]): Non-Toxic
CC[n+]1c2c(n(C3CC3)c1/C=C/c1ccc(OC)c(OC)c1)C(=O)c1ccccc1C2=O | 66 | 8000 | 13.5 | 
CC[n+]1c2c(n(C3CC3)c1/C=C/c1cc(OC)c(OC)c(OC)c1)C(=O)c1ccccc1C2=O | 143 | 26000 | > 30 | 
COCC[n+]1c2c(n(Cc3ccccc3)c1/C=C/C=C/c1ccccc1)C(=O)c1ccccc1C2=O | 212 | 551 | 1.28 | 
COCC[n+]1c2c(n(Cc3ccccc3)c1/C=C/c1cccc(O)c1)C(=O)c1ccccc1C2=O | 100 | 791 | 4.86 | 
COCC[n+]1c2c(n(Cc3cccc(OC)c3)c1/C=C/c1cccc(O)c1)C(=O)c1ccccc1C2=O | 222 | 1120 | 7.33 | 
CC(=O)O[C@H]1C(=O)[C@@]2(C)[C@H]([C@H](OC(=O)c3ccccc3)[C@]3(O)C[C@H](OC(=O)[C@H](O)[C@@H](NC(=O)c4ccccc4)c4ccccc4)C(C)=C1C3(C)C)[C@]1(OC(C)=O)CO[C@@H]1C[C@@H]2O |  |  |  | Activity (Homo sapiens [5]): Active; Activity (Homo sapiens [6]): Active; Activity (Homo sapiens [7]): Active

Continued, in another order:

IC50 (PC-3 [1]) [nM] | IC50 (A-375 [2]) [nM] | IC50 (HeLa) [µM] | SMILES | also measured
39 | 1430 | 9.93 | CC[n+]1c2c(n(C(C)C)c1/C=C/c1ccc([N+](=O)[O-])cc1)C(=O)c1ccccc1C2=O | 
38 | 1310 | 6.54 | CC[n+]1c2c(n(C3CC3)c1/C=C/c1ccccc1)C(=O)c1ccccc1C2=O | 
28 | 5360 | 11.3 | CC[n+]1c2c(n(C3CC3)c1/C=C/c1cccc([N+](=O)[O-])c1)C(=O)c1ccccc1C2=O | 
38 | 13900 | 18.5 | CC[n+]1c2c(n(C3CC3)c1/C=C/c1ccc(O)c(OC)c1)C(=O)c1ccccc1C2=O | 
22 | 536 | 1.13 | COCC[n+]1c2c(n(Cc3ccccc3)c1/C=C/c1ccc(O)c(OC)c1)C(=O)c1ccccc1C2=O | 
52 | 891 | 2.05 | CC[n+]1c2c(n(C3CC3)c1/C=C/c1c[nH]c3ccccc13)C(=O)c1ccccc1C2=O | 
22 | 1070 | 1.12 | CC[n+]1c2c(n(C(C)C)c1/C=C/c1ccc(C)cc1)C(=O)c1ccccc1C2=O | Activity (A-375 [8]): Active; Activity (A-375 [9]): Active; Activity (A-375 [10]): Active; viability at 0.01 µM (A-375 [11]): 88.3%; viability at 0.1 µM (A-375 [12]): 82.2%; viability at 1 µM (A-375 [13]): 65.7%; viability at 0.001 µM (PC-3 [14]): 98%; viability at 0.01 µM (PC-3 [15]): 96.5%; viability at 0.1 µM (PC-3 [16]): 75.6%; Activity (A-375 [17]): Dose-dependent effect
